Test results published in ChEMBL document CHEMBL4177580, “New 5-HT1A, 5HT2A and 5HT2C receptor ligands containing a picolinic nucleus: Synthesis, in vitro and in vivo pharmacological evaluation” (Bioorg Med Chem, 2017).
Calls of active or inactive are those of the source.

Assays:
Mus musculus [1] = experiment: Anxiolytic-like activity in Swiss albino mouse assessed as increase in time spent in open arms at 3.75 to 15 mg/kg measured for 5 mins test period by elevated plus maze test; type: functional, organism-based
Mus musculus [2] = experiment: Induction of hypothermia in normothermic Swiss albino mouse assessed as reduction in body temperature at 30 mg/kg, ip measured after 120 mins post dose; type: functional, organism-based
In short: (§1)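 Normothermic male Swiss mice; rectal thermistor readings over 180 min. Baseline is the mean of readings 60 and 30 min before dosing; readings at 30, 60, 90, 120 min post-injection; Δt = tf − ti. Test compounds i.p. (DMSO/methylcellulose); 8-OH-DPAT (5 mg/kg) and WAY 100635 (0.1 mg/kg) s.c. in water. Two-way ANOVA, Bonferroni.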

Mus musculus [3] = experiment: Toxicity in Swiss albino mouse assessed as reduction in spontaneous locomotor activity at 7.5 mg/kg, ip dosed 60 mins before test; type: organism-based; settings: in vivo, 1 h
In short: (§2)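 Spontaneous locomotion: mice dosed i.p. 60 min before being placed individually in an actometer for 30 min. Distance travelled read at 6 and 30 min. Cages cleaned with 70% ethanol between animals. One-way ANOVA with Dunnett's; mean ± SEM of one experiment.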

Rattus norvegicus [4] = experiment: In-vivo 5-HT1A receptor agonist activity in Wistar rat assessed as induction of lower lip retraction by measuring lower lip retraction score at 1 mg/kg, ip dosed 15 mins before test co-treated with 0.3 mg/kg, ip WAY100635
Rattus norvegicus [5] = experiment: In-vivo 5-HT1A receptor antagonist activity in Wistar rat assessed as reduction in 8-OH-DPAT-stimulated induction of lower lip retraction by measuring lower lip retraction score at 30 mg/kg, ip dosed 15 mins before test (reference value: 2.875 +/- 0.08183)
Rattus norvegicus [6] = experiment: In-vivo 5-HT1A receptor agonist activity in Wistar rat assessed as induction of lower lip retraction by measuring lower lip retraction score at 30 mg/kg, ip dosed 15 mins before test (reference value: 0.0 +/- 0.0)
[7] = molecular target: T1, 5-hydroxytryptamine receptor 1A (Rattus norvegicus, UniProt P19327); experiment: Displacement of [3H]-8-OH-DPAT from serotonin 5-HT1A receptor in Sprague-Dawley rat brain cortex homogenates incubated for 30 mins by liquid scintillation spectrometry
T1 sequence (P19327 whole entry): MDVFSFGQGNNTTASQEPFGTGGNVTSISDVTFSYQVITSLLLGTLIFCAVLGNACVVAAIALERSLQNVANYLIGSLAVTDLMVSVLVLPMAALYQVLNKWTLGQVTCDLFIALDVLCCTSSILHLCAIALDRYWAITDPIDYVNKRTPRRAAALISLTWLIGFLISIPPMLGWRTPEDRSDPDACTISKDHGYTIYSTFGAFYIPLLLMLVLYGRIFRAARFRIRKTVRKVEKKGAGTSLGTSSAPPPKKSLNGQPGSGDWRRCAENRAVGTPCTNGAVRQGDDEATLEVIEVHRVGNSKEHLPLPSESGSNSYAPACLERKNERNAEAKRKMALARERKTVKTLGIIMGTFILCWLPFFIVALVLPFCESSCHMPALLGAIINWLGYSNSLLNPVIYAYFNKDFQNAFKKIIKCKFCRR

Mus musculus [8] = experiment: Toxicity in Swiss albino mouse assessed as effect on motor coordination at 3.75 to 15 mg/kg, ip dosed 60 mins before test by Chimney test; type: organism-based; settings: in vivo, 1 h
In short: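 Chimney test in male Swiss mice after i.p. dosing 60 min earlier: impairment defined as failure to climb backwards up a tube (3 cm inner diameter, 25 cm long) within 60 s. Animals pre-trained once daily for 3 days. One-way ANOVA with Dunnett's.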

[9] = molecular target: T2, 5-hydroxytryptamine receptor 2C (Rattus norvegicus, UniProt P08909); experiment: Displacement of [3H]mesulergine from serotonin 5-HT2C receptor in Sprague-Dawley rat brain cortex homogenates incubated for 15 mins by liquid scintillation spectrometry
T2 sequence (P08909 whole entry): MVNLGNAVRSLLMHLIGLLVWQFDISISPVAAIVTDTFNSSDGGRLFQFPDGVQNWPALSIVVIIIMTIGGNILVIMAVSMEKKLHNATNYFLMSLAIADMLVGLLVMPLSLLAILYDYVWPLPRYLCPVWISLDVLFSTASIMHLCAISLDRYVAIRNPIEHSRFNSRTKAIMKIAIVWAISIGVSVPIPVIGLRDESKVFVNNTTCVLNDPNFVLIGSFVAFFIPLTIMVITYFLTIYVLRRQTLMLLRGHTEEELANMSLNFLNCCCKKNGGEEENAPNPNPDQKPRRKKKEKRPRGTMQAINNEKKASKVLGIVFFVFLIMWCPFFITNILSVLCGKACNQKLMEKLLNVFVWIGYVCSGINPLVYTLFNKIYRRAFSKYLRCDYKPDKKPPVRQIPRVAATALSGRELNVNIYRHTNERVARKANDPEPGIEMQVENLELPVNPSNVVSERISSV

Mus musculus [10] = experiment: Antidepressant-like activity in Swiss albino mouse assessed as reduction in immobility time at 15 mg/kg, ip dosed 1 hr before test by forced swimming test; type: functional, organism-based
In short: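 Male Swiss albino mice (18-24 g). The reference drug was diluted in saline and given ip (10 ml/kg) 1 h before testing. Each mouse swam for 6 min in a cylinder (25 cm high, 10 cm diameter) holding 10 cm of water at 23-25°C. Immobility was timed over the last 4 min. Data are mean ± SEM, analysed by one-way ANOVA with Dunnett's test.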

Mus musculus [11] = experiment: Antidepressant-like activity in Swiss albino mouse assessed as reduction in immobility time at 7.5 mg/kg, ip dosed 1 hr before test by forced swimming test; type: functional, organism-based
In short: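 Male Swiss albino mice (18–24 g), compound i.p. in 0.1% DMSO/0.5% methylcellulose 1 h pre-test. Porsolt swim: cylinder 25 cm high, 10 cm diameter, 10 cm water at 23–25°C, 6 min session; immobility scored over last 4 min. Blind observer; one-way ANOVA with Dunnett's; mean ± SEM.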

[12] = molecular target: 5-hydroxytryptamine receptor 2A (Rattus norvegicus, UniProt P14842); experiment: Displacement of [3H]ketanserin from serotonin 5-HT2A receptor in Sprague-Dawley rat brain cortex homogenates incubated for 15 mins by liquid scintillation spectrometry
Chain of 5-hydroxytryptamine receptor 2A (P14842 whole entry): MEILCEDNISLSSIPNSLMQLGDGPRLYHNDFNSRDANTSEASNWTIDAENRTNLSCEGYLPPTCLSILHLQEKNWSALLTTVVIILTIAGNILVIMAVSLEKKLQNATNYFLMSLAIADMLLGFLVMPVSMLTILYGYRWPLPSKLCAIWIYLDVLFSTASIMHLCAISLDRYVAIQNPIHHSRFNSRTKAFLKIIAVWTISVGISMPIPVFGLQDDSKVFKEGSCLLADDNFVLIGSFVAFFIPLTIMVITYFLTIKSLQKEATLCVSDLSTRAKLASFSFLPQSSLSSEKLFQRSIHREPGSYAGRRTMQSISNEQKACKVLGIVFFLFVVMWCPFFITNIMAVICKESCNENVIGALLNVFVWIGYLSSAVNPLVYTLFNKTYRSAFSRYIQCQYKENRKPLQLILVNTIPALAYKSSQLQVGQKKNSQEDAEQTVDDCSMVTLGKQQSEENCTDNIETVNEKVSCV

Mus musculus [13] = experiment: Inhibition of 8-OH-DPAT-induced hypothermia in Swiss albino mouse at 30 mg/kg, ip measured after 120 mins post dose co-treated with 8-OH-DPAT; type: functional, organism-based; in short: as §1
Mus musculus [14] = experiment: Toxicity in Swiss albino mouse assessed as reduction in spontaneous locomotor activity at 15 mg/kg, ip dosed 60 mins before test; type: organism-based; settings: in vivo, 1 h; in short: as §2
Rattus norvegicus [15] = experiment: In-vivo 5-HT1A receptor antagonist activity in Wistar rat assessed as reduction in 8-OH-DPAT-stimulated induction of lower lip retraction by measuring lower lip retraction score at 0.3 mg/kg, ip dosed 15 mins before test (reference value: 2.875 +/- 0.08183)
Mus musculus [16] = experiment: Inhibition of 8-OH-DPAT-induced hypothermia in Swiss albino mouse at 0.1 mg/kg, ip measured after 120 mins post dose co-treated with 8-OH-DPAT; type: functional, organism-based
Rattus norvegicus [17] = experiment: In-vivo 5-HT1A receptor agonist activity in Wistar rat assessed as induction of lower lip retraction by measuring lower lip retraction score at 0.3 mg/kg, ip dosed 15 mins before test (reference value: 0.0 +/- 0.0)

Row | Ki [7] [pM] | Ki [9] [µM] | Ki [12] [µM] | Structure (SMILES) | Activity (Mus musculus [1]) | Activity (Mus musculus [2]) | Activity (Mus musculus [3]) | Activity (Rattus norvegicus [4]) | Activity_index (Rattus norvegicus [5]) | Activity_index (Rattus norvegicus [6]) | Activity (Mus musculus [8]) | Activity (Mus musculus [10]) | Activity (Mus musculus [11]) | inhibition (Mus musculus [13]) | Activity (Mus musculus [14]) | Activity_index (Rattus norvegicus [15]) | inhibition (Mus musculus [16]) | Activity_index (Rattus norvegicus [17])
1 | 46 | > 10 | > 10 | O=C(NCCN1CCN(c2ncccn2)CC1)c1ccccn1 | Active | inactive | Non-Toxic | inactive | 2 | 2.714 | Non-Toxic | Active | Active | Active | Non-Toxic | – | – | –
2 | – | – | – | COc1ccccc1N1CCN(CCN(C(=O)C2CCCCC2)c2ccccn2)CC1 [WAY-100,635] | – | – | – | – | – | – | – | – | – | – | – | 1.667 | Active | 0
